# Entries after “also recorded” stand apart in the source; their conditions may differ.
# Tested on: not listed separately
# Experiment: Nutrikinetics of isoflavone metabolites in serum after oral boiled soybean
# Format: in vivo, mice (C57BL/6)
# Conditions: OVX groups
row,"AUC(0–24h), CGJ administered versus BS administered",Compound
1,significantly higher,O=c1c(-c2ccc(O)cc2)coc2cc(O)cc(O)c12 [Genistein]
2,significantly higher,O=c1c(-c2ccc(OS(=O)(=O)O)cc2)coc2cc(O)cc(O)c12 [Genistein 4′‐sulfate]

# Same assay, conditions: OVX mice, relative peak area
row,"serum concentration, CGJ‐treated compared with BS‐treated",Compound
1,higher in BS‐treated,COc1ccc(-c2coc3cc(O)ccc3c2=O)cc1 [Formononetin]
2,significantly higher,O=c1c(-c2ccc(O)cc2)coc2cc(O)ccc12 [Daidzein]
3,higher concentrations,O=c1c(-c2ccc(OS(=O)(=O)O)cc2)coc2cc(O)cc(O)c12 [Genistein 4′‐sulfate]
4,higher concentrations,Dihydrodaidzein sulfate
5,higher in BS‐treated,O=C(O)/C=C/c1ccc(O)c(O)c1 [Caffeic acid]
6,higher in BS‐treated,"O=C(O)c1ccc(O)cc1 [4‐hydroxybenzoic acid, 4‐Hydroxybenzoic acid]"
7,higher in BS‐treated,Methyl caffeic acid
8,higher concentrations,O=C(O)[C@H]1O[C@@H](Oc2ccc3c(c2)OC[C@H](c2ccc(O)cc2)C3)[C@H](O)[C@@H](O)[C@@H]1O [Equol 7‐glucuronide]

row,Compound,"serum concentration, CGJ‐treated compared with BS‐treated"
1,O=c1c(-c2ccc(O)cc2)coc2cc(O)cc(O)c12 [Genistein],higher concentrations; also recorded: significantly higher

# Same assay, conditions: OVX mice; abstract does not name the group
row,Compound,"bioavailability, CGJ‐treated compared to BS‐treated (unfermented soybean)"
1,O=c1c(-c2ccc(O)cc2)coc2cc(O)cc(O)c12 [Genistein],enhances
2,O=C(O)[C@H]1O[C@@H](Oc2ccc3c(c2)OC[C@H](c2ccc(O)cc2)C3)[C@H](O)[C@@H](O)[C@@H]1O [Equol 7‐glucuronide],enhances; also recorded: higher bioavailability

# Same assay, conditions: all groups
row,concentration based on area‐under‐the‐curve analysis,Compound
1,high concentrations,O=c1c(-c2ccc(O)cc2)coc2cc(O)cc(O)c12 [Genistein]
2,high concentrations,O=c1c(-c2ccc(O)cc2)coc2cc(O)ccc12 [Daidzein]
3,high concentrations,O=c1c(-c2ccc(OS(=O)(=O)O)cc2)coc2cc(O)cc(O)c12 [Genistein 4′‐sulfate]
4,high concentrations,Dihydrodaidzein sulfate
5,high concentrations,O=C(O)[C@H]1O[C@@H](Oc2ccc3c(c2)OC[C@H](c2ccc(O)cc2)C3)[C@H](O)[C@@H](O)[C@@H]1O [Equol 7‐glucuronide]

# Same assay, conditions: pooled serum of sham and OVX groups after BS or CGJ, UPLC–QTOF‐MS
row,Compound,detection in pooled serum samples
1,O=c1c(-c2ccc(O)cc2)coc2cc(O)cc(O)c12 [Genistein],detected
2,O=c1c(-c2ccc(O)cc2)coc2cc(O[C@@H]3O[C@H](CO)[C@@H](O)[C@H](O)[C@H]3O)cc(O)c12 [Genistin],not detected
3,O=c1c(-c2ccc(O)cc2)coc2cc(O[C@@H]3O[C@H](CO)[C@@H](O)[C@H](O)[C@H]3O)ccc12 [Daidzin],not detected
4,COc1cc2c(=O)c(-c3ccc(O)cc3)coc2cc1O [Glycitein],detected

# Same assay, conditions: sham group
row,"AUC, CGJ treatment versus BS treatment",Compound
1,significantly higher,O=c1c(-c2ccc(O)cc2)coc2cc(O)cc(O)c12 [Genistein]
2,significantly higher,O=c1c(-c2ccc(O)cc2)coc2cc(O)ccc12 [Daidzein]

# Tested on: RAW 264.7 cells
# Experiment: RANKL‐induced bone resorption activity
# Format: cell-based
# Conditions: abstract summary
# In short: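 RAW 264.7 macrophages were grown in DMEM and seeded. Medium was replaced with RANKL‐containing differentiation medium plus test compound, then held 5 days without medium change. Bone resorption activity was measured with a commercial bone resorption assay kit. Means ± SD, n = 3, three independent experiments, tested against the control group.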
row,Compound,osteoclast formation
1,O=c1c(-c2ccc(OS(=O)(=O)O)cc2)coc2cc(O)cc(O)c12 [Genistein 4′‐sulfate],inhibit osteoclast formation
2,O=C(O)[C@H]1O[C@@H](Oc2ccc3c(c2)OC[C@H](c2ccc(O)cc2)C3)[C@H](O)[C@@H](O)[C@@H]1O [Equol 7‐glucuronide],inhibit osteoclast formation

# Tested on: MC3T3‐E1 cells
# Experiment: Alkaline phosphatase
# Format: cell-based
# Conditions: 0.1–0 5 μ M, 6 days differentiation
# In short: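 MC3T3‐E1 subclone 4 cells were kept in αMEM without L‐ascorbic acid and seeded at 2 × 10^4 cells/well. Differentiation was induced with 50 μg mL–1 L‐ascorbic acid and 10 mM β‐glycerophosphate plus test compound for 6 days. Cells were PBS‐washed and lysed in 0.2% Triton X‐100, and ALP was read with a pNPP kit. Means ± SD, n = 3, three independent experiments, tested against the control group.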
row,Compound,ALP activity
1,COc1ccc(-c2coc3cc(O)ccc3c2=O)cc1 [Formononetin],stimulated ALP activity
2,O=c1c(-c2ccc(OS(=O)(=O)O)cc2)coc2cc(O)cc(O)c12 [Genistein 4′‐sulfate],stimulated ALP activity
3,O=C(O)/C=C/c1ccc(O)c(O)c1 [Caffeic acid],stimulated ALP activity
4,O=C(O)[C@H]1O[C@@H](Oc2ccc3c(c2)OC[C@H](c2ccc(O)cc2)C3)[C@H](O)[C@@H](O)[C@@H]1O [Equol 7‐glucuronide],stimulated ALP activity

# Same assay, conditions: abstract summary
row,Compound,osteoblastogenesis
1,O=c1c(-c2ccc(OS(=O)(=O)O)cc2)coc2cc(O)cc(O)c12 [Genistein 4′‐sulfate],promote osteoblastogenesis
2,O=C(O)[C@H]1O[C@@H](Oc2ccc3c(c2)OC[C@H](c2ccc(O)cc2)C3)[C@H](O)[C@@H](O)[C@@H]1O [Equol 7‐glucuronide],promote osteoblastogenesis

# Tested on: MC3T3‐E1 cells
# Experiment: Mineralization assay
# Format: cell-based
# Conditions: 21‐day incubation
# In short: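 MC3T3‐E1 cells were differentiated with test compound and incubated 21 days. Cells were washed, fixed in 4% formalin and stained with 2% Alizarin Red S. Bound stain was solubilized in 10% […] in 10 mM sodium phosphate and absorbance read at 562 nm. Means ± SD, n = 3, three independent experiments, tested against the control group.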
row,Compound,"mineralization, calcium deposition by ARS staining"
1,O=c1c(-c2ccc(OS(=O)(=O)O)cc2)coc2cc(O)cc(O)c12 [Genistein 4′‐sulfate],Extensive calcium deposition
2,O=C(O)/C=C/c1ccc(O)c(O)c1 [Caffeic acid],Extensive calcium deposition
3,O=C(O)[C@H]1O[C@@H](Oc2ccc3c(c2)OC[C@H](c2ccc(O)cc2)C3)[C@H](O)[C@@H](O)[C@@H]1O [Equol 7‐glucuronide],Extensive calcium deposition
